Common to all, as to format: functional
In one experiment the test system is Pseudomonas aeruginosa. Put plainly: Minimum inhibitory concentration against aerobic organism Pseudomonas aeruginosa strain 2835. The procedure, abridged:
(§1)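 Agar-dilution MIC in µg/mL against aerobic bacterial strains on tryptocase soy agar, with inoculum applied as spots. Most series used 10^5 cfu per spot, and a later series used 10^4 cfu per spot. In some tables, footnoted strains were instead tested on Mueller-Hinton or nutrient agar. β-Lactamase-producing strains are flagged.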

In a further experiment the test system is Streptococcus pyogenes. Put plainly: Minimum inhibitory concentration against aerobic organism Streptococcus pyogenes strain 3124. The settings on record: Streptococcus pyogenes; read-out: MIC. An outline of the steps:
as §1

In a further experiment the test system is Proteus mirabilis. The experiment can be described thus: Minimum inhibitory concentration against aerobic organism Proteus mirabilis strain 2830. Particulars: Proteus mirabilis; read-out: MIC. The procedure, abridged:
as §1

The test system of the next experiment is Enterococcus faecalis. The experiment can be described thus: Minimum inhibitory concentration against aerobic organism Streptococcus faecalis strain 2864. The procedure, abridged:
as §1

In the next experiment the test system is Shigella. The experiment can be described thus: Minimum inhibitory concentration against aerobic organism Shigella species strain 2880. The settings on record: Shigella; read-out: MIC. The procedure, abridged:
as §1

A further experiment deals with Staphylococcus aureus. Put plainly: Minimum inhibitory concentration against aerobic organism Staphylococcus aureus strain 2868. The settings on record: Staphylococcus aureus; read-out: MIC. An outline of the steps: as §1
Another experiment concerns Proteus vulgaris. The experiment can be described thus: Minimum inhibitory concentration against aerobic organism Proteus vulgaris strain 2829. The settings on record: Proteus vulgaris; read-out: MIC. An outline of the steps: as §1
A further experiment concerns Escherichia coli. The experiment can be described thus: MIC against aerobic organism Escherichia coli strain 2891. The settings on record: Escherichia coli; read-out: MIC. An outline of the steps: as §1
A further experiment concerns Serratia marcescens. The experiment can be described thus: Minimum inhibitory concentration against aerobic organism Serratia marcescens strain 2852. The settings on record: Serratia marcescens; read-out: MIC. An outline of the steps:
as §1

A further experiment has as its system Klebsiella pneumoniae. Put plainly: Minimum inhibitory concentration against aerobic organism Klebsiella pneumoniae strain 2882. The settings on record: Klebsiella pneumoniae; read-out: MIC. An outline of the steps:
as §1

Experiment [1] can be described thus: Minimum inhibitory concentration against aerobic organism Salmonella schottmuelleri strain 2837. Particulars: Salmonella; read-out: MIC. An outline of the steps:
as §1

Another experiment has as its system Klebsiella aerogenes. The experiment can be described thus: Minimum inhibitory concentration against aerobic organism Enterobacter aerogenes strain 2906. Particulars: Klebsiella aerogenes; read-out: MIC. An outline of the steps: as §1
Another experiment concerns Morganella morganii. Put plainly: Minimum inhibitory concentration against aerobic organism Morganella morganii strain 2833. Particulars: Morganella morganii; read-out: MIC. An outline of the steps:
as §1

The next experiment concerns Enterobacter cloacae. Put plainly: Minimum inhibitory concentration against aerobic organism Enterobacter cloacae strain 2646. The settings on record: Enterobacter cloacae; read-out: MIC. The procedure, abridged:
as §1

Values after ≈ are worked out from the molar mass of the structure shown.

Take `Cc1ccccc1-[n+]1ccc(N[C@@H]2C(=O)N3C(C(=O)[O-])=C(CSc4nnnn4C)CS[C@H]23)cc1`: the minimal inhibitory concentration (MIC) – broadly, the lowest concentration that inhibits growth of the organism – was more than 128 µg/mL with Pseudomonas aeruginosa; 0.25 µg/mL (≈ 0.504 µM) with Streptococcus pyogenes; more than 128 µg/mL with Proteus mirabilis; more than 128 µg/mL in the experiment with Enterococcus faecalis; 1 µg/mL (≈ 2.02 µM) with Shigella; 32 µg/mL (≈ 64.6 µM) with Staphylococcus aureus. Besides, the MIC with Proteus vulgaris was 2 µg/mL (≈ 4.04 µM); in the experiment on Escherichia coli it was 2 µg/mL (≈ 4.04 µM); with Serratia marcescens, more than 128 µg/mL; in the experiment with Klebsiella pneumoniae, 128 µg/mL (≈ 258 µM); in [1], 2 µg/mL (≈ 4.04 µM); in the experiment on Klebsiella aerogenes it was more than 128 µg/mL. In addition, the MIC in the experiment on Morganella morganii and with Enterobacter cloacae was more than 128 µg/mL throughout.
As for `COC(=O)c1ccc(NC2C(=O)N3C(C(=O)[O-])=C(CSc4nnnn4C)CSC23)[n+](C)c1` (centres undefined), the minimum inhibitory concentration (MIC) in the experiment on Pseudomonas aeruginosa is more than 128 µg/mL; in the experiment on Streptococcus pyogenes it was 16 µg/mL (≈ 33.5 µM); in the experiment on Proteus mirabilis it was more than 128 µg/mL; against Enterococcus faecalis, more than 128 µg/mL; in the experiment with Shigella it was more than 128 µg/mL; in the experiment on Staphylococcus aureus it was more than 128 µg/mL. In addition, the minimal inhibitory concentration (MIC) in the experiment on Proteus vulgaris is more than 128 µg/mL; in the experiment on Escherichia coli, more than 128 µg/mL; in the experiment on Serratia marcescens it was more than 128 µg/mL; in the experiment on Klebsiella pneumoniae, more than 128 µg/mL; in experiment [1], 128 µg/mL (≈ 268 µM); in the experiment with Klebsiella aerogenes it was more than 128 µg/mL. Besides, the MIC in the experiment on Morganella morganii and in the experiment with Enterobacter cloacae was more than 128 µg/mL in each case.
`Cn1nnnc1SCC1=C(C(=O)[O-])N2C(=O)[C@@H](Nc3cc[n+](CC(=O)[O-])cc3)[C@H]2SC1.[Na+]`: the MIC was more than 128 µg/mL with Pseudomonas aeruginosa; 2 µg/mL in the experiment on Streptococcus pyogenes; 64 µg/mL in the experiment with Proteus mirabilis; more than 128 µg/mL in the experiment on Enterococcus faecalis; 2 µg/mL in the experiment with Shigella; 32 µg/mL in the experiment on Staphylococcus aureus. In addition, the MIC in the experiment on Proteus vulgaris is 1 µg/mL; with Escherichia coli, 4 µg/mL; with Serratia marcescens, more than 128 µg/mL; in the experiment with Klebsiella pneumoniae it was 8 µg/mL; in [1], 4 µg/mL; in the experiment with Klebsiella aerogenes it was 32 µg/mL. Further, the MIC in the experiment on Morganella morganii is more than 128 µg/mL; with Enterobacter cloacae it was 64 µg/mL.
`CC(=O)OCC1=C(C(=O)[O-])N2C(=O)[C@@H](Nc3cc[n+](C)cc3)[C@H]2SC1`: the MIC with Pseudomonas aeruginosa was more than 128 µg/mL; with Streptococcus pyogenes, 2 µg/mL (≈ 5.5 µM); in the experiment on Proteus mirabilis, more than 128 µg/mL; with Enterococcus faecalis, more than 128 µg/mL; in the experiment on Shigella it was 64 µg/mL (≈ 176 µM); with Staphylococcus aureus it was 64 µg/mL (≈ 176 µM). In addition, the minimum inhibitory concentration (MIC) is less than 0.5 µg/mL in the experiment on Proteus vulgaris; more than 128 µg/mL in the experiment with Escherichia coli; more than 128 µg/mL in the experiment with Serratia marcescens; 32 µg/mL (≈ 88.1 µM) in the experiment with Klebsiella pneumoniae; 8 µg/mL (≈ 22 µM) in experiment [1]; more than 128 µg/mL in the experiment on Klebsiella aerogenes. The MIC in the experiment on Morganella morganii and in the experiment on Enterobacter cloacae was more than 128 µg/mL throughout.
With `CC[n+]1ccc(N[C@@H]2C(=O)N3C(C(=O)[O-])=C(CSc4nnnn4C)CS[C@H]23)cc1`, the MIC against Pseudomonas aeruginosa was more than 128 µg/mL; with Streptococcus pyogenes, 1 µg/mL (≈ 2.31 µM); in the experiment on Proteus mirabilis it was 2 µg/mL (≈ 4.61 µM); in the experiment on Enterococcus faecalis, more than 128 µg/mL; in the experiment on Shigella, less than 0.5 µg/mL; in the experiment with Staphylococcus aureus, 64 µg/mL (≈ 148 µM). For the same compound, the MIC was less than 0.06 µg/mL with Proteus vulgaris; less than 0.5 µg/mL in the experiment on Escherichia coli; more than 128 µg/mL in the experiment with Serratia marcescens; 1 µg/mL (≈ 2.31 µM) with Klebsiella pneumoniae; 4 µg/mL (≈ 9.23 µM) in experiment [1]; 0.5 µg/mL (≈ 1.15 µM) with Klebsiella aerogenes. The MIC in the experiment with Morganella morganii came out at 0.5 µg/mL (≈ 1.15 µM); in the experiment with Enterobacter cloacae, 2 µg/mL (≈ 4.61 µM).
Consider `Cn1nnnc1SCC1=C(C(=O)[O-])N2C(=O)[C@@H](Nc3cc[n+](CCc4ccccc4)cc3)[C@H]2SC1`, for which the MIC was more than 128 µg/mL against Pseudomonas aeruginosa; less than 0.5 µg/mL in the experiment on Streptococcus pyogenes; more than 128 µg/mL in the experiment on Proteus mirabilis; more than 128 µg/mL against Enterococcus faecalis; less than 0.5 µg/mL with Shigella; 4 µg/mL (≈ 7.85 µM) in the experiment with Staphylococcus aureus. In addition, the MIC in the experiment on Proteus vulgaris was more than 128 µg/mL; with Escherichia coli it was 4 µg/mL (≈ 7.85 µM); with Serratia marcescens it was more than 128 µg/mL; with Klebsiella pneumoniae, 1 µg/mL (≈ 1.96 µM); in [1] it was 1 µg/mL (≈ 1.96 µM); in the experiment with Klebsiella aerogenes it was 64 µg/mL (≈ 126 µM). Also, the MIC with Morganella morganii is more than 128 µg/mL; in the experiment with Enterobacter cloacae, 8 µg/mL (≈ 15.7 µM).

(Values after ChEMBL document CHEMBL1122046, “Quaternary heterocyclylamino beta-lactams: a generic alternative to the classical acylamino side chain” (1982).)
